This passage reports IC50 and MST results from ChEMBL document CHEMBL1129383, “Potent immunosuppressants, 2-alkyl-2-aminopropane-1,3-diols” (J Med Chem, 1996).

Structures are written as SMILES.

A short description of series [1]: Immunosuppressive activity on mouse allogenic MLR in vitro. In kind it is functional. An outline of the steps:
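Responders were BALB/c spleen cells (5 × 10⁵, H-2^d). Stimulators were an equal number of C57BL/6 spleen cells (H-2^b) treated with mitomycin C for 30 min at 37 °C. Co-culture in RPMI 1640 with 5 × 10⁻⁵ M 2-mercaptoethanol, 10% FCS and varied compound, 4 days at 37 °C, 5% CO₂. Proliferation read by MTT. IC50 is the mean of triplicates.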

In series [2] the test system is Rattus norvegicus. Put plainly: Mean survival time of rats after skin allograft (oral administration) at 100 mg/kg; toxic - animals died. In kind it is ADME, organism-based. Further details: dose 100 mg/kg, route oral. The settings on record: in vivo. In outline: (§1)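 LEW rat (male, 4 wk) dorsal skin grafted onto lateral thorax of F344 rats (male, 4 wk). Compounds in 5% (hydroxypropyl)methylcellulose given orally, daily for 10 days from transplant day. Grafts inspected daily until rejection (>90% necrosis of graft epithelium); mean survival time in days ± SD. "Toxic" means animals died.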

In series [3] the test system is Rattus norvegicus. Put plainly: Mean survival time of rats after skin allograft (intraperitoneal administration) at 0.3 mg/kg. The class given is functional. In outline:
(§2)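 LEW rat (male, 4 wk) dorsal skin grafted onto lateral thorax of F344 rats (male, 4 wk). Compounds in 20% (hydroxypropyl)-β-cyclodextrin given ip daily for 10 days from transplant day. Grafts inspected daily until rejection (>90% necrosis of graft epithelium); mean survival time in days ± SD, n = 4–5, Mann-Whitney U test. "Toxic" means animals died.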

Series [4] deals with Rattus norvegicus. Put plainly: Mean survival time of rats after skin allograft (oral administration) at 3 mg/kg. The class given is functional. In outline:
as §1

Series [5] deals with Rattus norvegicus. Kind of series: Mean survival time of rats after skin allograft (oral administration) at 10 mg/kg. In kind it is functional. An outline of the steps:
as §1

Series [6] concerns Rattus norvegicus. Kind of series: Mean survival time of rats after skin allograft (intraperitoneal administration) at 0.1 mg/kg. The class given is functional. In outline: as §2
In series [7] the test system is Rattus norvegicus. Put plainly: Mean survival time of rats after skin allograft (intraperitoneal administration) at 3 mg/kg. In kind it is functional. In outline:
as §2

Series [8] has as its system Rattus norvegicus. Kind of series: Mean survival time of rats after skin allograft (oral administration) at 1 mg/kg. The class given is functional. In outline:
as §1

The species named for a further series is Mus musculus. Kind of series: Effect of compound on IL-2 production from alloantigen-stimulated mouse spleen cells. In kind it is functional, cell-based. In outline: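 BALB/c spleen cells at 5×10^6 cells/mL co-cultured with an equal number of mitomycin C-pretreated C57BL/6 spleen cells, with or without test compound, in RPMI 1640 with 5×10^-5 M 2-mercaptoethanol and 10% FCS; 48 h at 37 °C. Supernatant IL-2 activity measured by IL-2-dependent CTLL-2 proliferation, given in units/mL.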

Series [9] concerns Rattus norvegicus. Put plainly: Mean survival time of rats after skin allograft (oral administration) at 30 mg/kg. In kind it is functional. An outline of the steps: as §1
Series [10] has as its system Rattus norvegicus. Put plainly: Mean survival time of rats after skin allograft (oral administration) at 0.3 mg/kg. In kind it is functional. An outline of the steps: as §1
Series [11] has as its system Rattus norvegicus. Put plainly: Mean survival time of rats after skin allograft (intraperitoneal administration) at 1 mg/kg. The class given is functional. An outline of the steps:
as §2

For series [12], the system named is Rattus norvegicus. Put plainly: Mean survival time of rats after skin allograft (oral administration) at 0.1 mg/kg. In kind it is functional. An outline of the steps:
as §1

The test system of series [13] is Rattus norvegicus. Put plainly: Mean survival time of rats after skin allograft (intraperitoneal administration) at 10 mg/kg; toxic - animals died. Also on record: dose 10 mg/kg, route intraperitoneal. The settings on record: in vivo, ip. The class given is ADME, organism-based. In outline:
as §2

The subject of series [14] is Rattus norvegicus. Kind of series: Mean survival time of rats after skin allograft (intraperitoneal administration) at 30 mg/kg. The class given is functional. In outline:
as §2

In series [15] the test system is Rattus norvegicus. Kind of series: Mean survival time of rats after skin allograft (intraperitoneal administration) at 1 mg/kg; toxic - animals died. The class given is ADME, organism-based. Further details: dose 1 mg/kg, route intraperitoneal. To be noted: in vivo, ip. In outline:
as §2

For series [16], the system named is Rattus norvegicus. Put plainly: Mean survival time of rats after skin allograft (intraperitoneal administration) at 20 mg/kg. The class given is functional. In outline: as §2
The subject of series [17] is Rattus norvegicus. Put plainly: Mean survival time of rats after skin allograft (intraperitoneal administration) at 30 mg/kg; toxic - animals died. In kind it is ADME, organism-based. Also on record: dose 30 mg/kg, route intraperitoneal. To be noted: in vivo, ip. In outline:
as §2

Series [18] relates to Rattus norvegicus. Kind of series: Mean survival time of rats after skin allograft (intraperitoneal administration) at 10 mg/kg. In kind it is functional. In outline:
as §2

Series [19] relates to Rattus norvegicus. Kind of series: Mean survival time of rats after skin allograft (intraperitoneal administration) at 100 mg/kg; toxic - animals died. Further details: dose 100 mg/kg, route intraperitoneal. To be noted: in vivo, ip. The class given is ADME, organism-based. In outline: as §2
Series [20] concerns Rattus norvegicus. Kind of series: Mean survival time of rats after skin allograft (oral administration) at 30 mg/kg; toxic - animals died. In kind it is ADME, organism-based. Also on record: dose 30 mg/kg, route oral. To be noted: in vivo. An outline of the steps:
as §1

Series [21] relates to Rattus norvegicus. Put plainly: Mean survival time of rats after skin allograft (intraperitoneal administration) at 20 mg/kg; toxic - animals died. Further details: dose 20 mg/kg, route intraperitoneal. To be noted: in vivo, ip. The class given is ADME, organism-based. An outline of the steps: as §2

Take `CCCCCCCCCCC(N)(CO)CO`: the IC50 (usually the concentration that gives 50% inhibition) in series [1] came out at 440 nM.
The same measure, in the same setting: next, `CCCCCCCCCCCCC/C=C/C[C@H]1OC(=O)[C@](N)(CO)[C@H]1O`: 10 nM; `CCCCCCCCCCCCC(N)(CO)CO`: 270 nM; `CCCCCCCCC(N)(CO)CO`: 3700 nM.
In turn, `CCCCCCCCCCCCCC(N)(CO)CO` displayed an IC50 in series [1] of 12 nM.
`CCCCCCCCCCCCCCC(N)(CO)CO`: the MST result was “Toxic” with Rattus norvegicus [2]; 23.1 days with Rattus norvegicus [3]; 36.4 days in the series with Rattus norvegicus [4]; 46.4 days in the series on Rattus norvegicus [5]; 11.2 days in the series on Rattus norvegicus [6]; 44.4 days in the series with Rattus norvegicus [7]. The MST in the series on Rattus norvegicus [8] was 24.4 days; with Rattus norvegicus [9], 52.2 days; with Rattus norvegicus [10] it was 13.6 days; with Rattus norvegicus [11], 39 days; with Rattus norvegicus [12], 10.3 days; in the series on Rattus norvegicus [13], “Toxic”. The IC50 was more than 1000 nM in the series listed under Mus musculus and 5.9 nM in [1].
With `CCCCCCCCCCCCCCCCCCC(N)(CO)CO`, the MST in the series on Rattus norvegicus [3] is 11.2 days; in the series on Rattus norvegicus [7], 17.6 days; in the series on Rattus norvegicus [11], 14.8 days; in the series on Rattus norvegicus [13], “Toxic”. In series [1], this compound registered an IC50 of 12 nM.
Turning to `C/C=C/C[C@@H](C)[C@@H](O)[C@H]1C(=O)N[C@@H](CC)C(=O)N(C)CC(=O)N(C)[C@@H](CC(C)C)C(=O)N[C@@H](C(C)C)C(=O)N(C)[C@@H](CC(C)C)C(=O)N[C@@H](C)C(=O)N[C@H](C)C(=O)N(C)[C@@H](CC(C)C)C(=O)N(C)[C@@H](CC(C)C)C(=O)N(C)[C@@H](C(C)C)C(=O)N1C` [CYCLOSPORINE], the MST with Rattus norvegicus [14] was 19.4 days; in the series with Rattus norvegicus [4], 10.3 days; with Rattus norvegicus [5], 13.5 days; in the series on Rattus norvegicus [8], 8.5 days; in the series with Rattus norvegicus [9], 20.5 days; with Rattus norvegicus [11], 7.6 days.
With `CCCCCCCCCCCCCCCCCCCCC(N)(CO)CO`, the IC50 in [1] came to 190 nM.
On to `CCCCCCC(O)CCCCCC/C=C/C[C@@H](O)[C@H](O)[C@@](N)(CO)C(=O)O` (stereo partly specified), for which the MST entry in the series on Rattus norvegicus [15] is “Toxic”; in the series on Rattus norvegicus [3] it was 9.6 days; in the series with Rattus norvegicus [6], 7.6 days. This compound also registered an IC50 in series [1] of 6.3 nM.
Consider `CCCCCCC(O)CCCCCC/C=C/C[C@@H](O)[C@H](O)C(N)(CO)CO` (stereo partly specified), for which the MST was 13.4 days with Rattus norvegicus [16]; “Toxic” with Rattus norvegicus [17]; 9.2 days with Rattus norvegicus [7]; 8.2 days in the series with Rattus norvegicus [11]; 11.8 days with Rattus norvegicus [18]. In series [1], this compound showed an IC50 of 4.7 nM.
For `CCCCCCCCCCCCC/C=C/C[C@@H](O)[C@H](O)C(N)(CO)CO`, the MST in the series on Rattus norvegicus [16] was 16.6 days; with Rattus norvegicus [17] it was “Toxic”; in the series on Rattus norvegicus [7] it was 9.8 days; with Rattus norvegicus [11] it was 8.2 days; in the series on Rattus norvegicus [18] it was 14 days. In addition, 56 nM corresponded to half-maximal inhibition in series [1] (IC50).
Regarding `CCCCCCCCCCCCC/C=C/C[C@@H](O)[C@H](O)[C@@](N)(CO)C(=O)O`, the MST result in the series on Rattus norvegicus [15] was “Toxic”; in the series with Rattus norvegicus [3], 10.6 days; with Rattus norvegicus [6], 9 days. This compound also showed an IC50 in series [1] of 1.2 nM.
Regarding `CCCCCCC(=O)CCCCCC/C=C/C[C@@H](O)[C@H](O)[C@@](N)(CO)C(=O)O` [MYRIOCIN], in the series on Rattus norvegicus [15], the MST entry is recorded as “Toxic”. Moreover, the midpoint of inhibition in series [1], the IC50, lay at 3 nM.
`CCCCCCC(O)CCCCCCCCC[C@@H](O)[C@H](O)C(N)(CO)CO` (stereo partly specified): the MST was 12.5 days with Rattus norvegicus [14]; 11 days with Rattus norvegicus [7]; 9.2 days in the series on Rattus norvegicus [11]; 12.2 days in the series on Rattus norvegicus [18]; “Toxic” with Rattus norvegicus [19]. Inhibition in series [1] was half-maximal at 1630 nM (IC50).
On to `CCCCCCCCCCCCC/C=C/C[C@H]1OC(=O)[C@](N)(CO)[C@@H]1O`, for which, in [1], the half-inhibitory concentration (IC50) amounted to 3.6 nM. That is a single-digit nanomolar value.
On to `CCCCCCCCCCCCCCCC(N)(CO)CO`, for which the MST in the series on Rattus norvegicus [4] was 47 days; with Rattus norvegicus [5] it was 8.3 days; in the series with Rattus norvegicus [8], 35.5 days; with Rattus norvegicus [10] it was 28.5 days; with Rattus norvegicus [20], “Toxic”; in the series with Rattus norvegicus [12], 18.8 days. In the series with Rattus norvegicus [13], the MST entry is on record as “Toxic”. In addition, 2.9 nM corresponded to half-maximal inhibition in series [1] (IC50).
Turning to `CCCCCCCCCCCCCCCCC(N)(CO)CO`, the MST in the series on Rattus norvegicus [3] was 14.3 days; in the series with Rattus norvegicus [21], “Toxic”; in the series on Rattus norvegicus [6], 10.5 days; in the series with Rattus norvegicus [7] it was 41.8 days; in the series on Rattus norvegicus [11], 38.5 days. Also, in series [1], inhibition was half-maximal at 10 nM (IC50).
`CCCCCCCCCCCCCCCC[C@@H](O)[C@H](O)C(N)(CO)CO`: the MST is 15 days with Rattus norvegicus [16]; “Toxic” in the series with Rattus norvegicus [17]; 9.2 days in the series on Rattus norvegicus [7]; 8.2 days with Rattus norvegicus [11]; 11.8 days in the series with Rattus norvegicus [18]. This compound displayed an IC50 in [1] of 320 nM.
`CCCCCCCCCCCCCCCCCCCCCCC(N)(CO)CO`: the IC50 in [1] amounted to 1600 nM.
